Assay results from ChEMBL document CHEMBL1151448, “Comparative antianaerobic activities of doripenem determined by MIC and time-kill analysis” (2008).
In brackets after ≈: the same amount, converted by molar mass.

Legend:
Format in all cases: functional
Prevotella bivia = experiment: Antimicrobial activity against beta lactamase-positive Prevotella bivia isolated from intra-abdominal infection and pelvic inflammatory disease patients after 48 hrs by agar dilution method
Procedure, shortened: (§1)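 CLSI agar dilution on brucella blood agar supplemented with laked sheep blood, hemin and vitamin K. Inocula of about 1 × 10^5 CFU/spot were applied by Steers replicator, and plates were incubated 48 h at 35°C in an anaerobic glove box. MIC was the concentration giving marked growth reduction versus the anaerobic control plate. QC strains were included each run, and β-lactamase was detected by Cefinase disk.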

[1] = system: Clostridium paraputrificum; experiment: Antimicrobial activity against Clostridium paraputrificum isolated from intra-abdominal infection and pelvic inflammatory disease patients after 48 hrs by agar dilution method; procedure, shortened: as §1
Clostridium perfringens = experiment: Bactericidal activity against Clostridium perfringens isolated from intra-abdominal infection and pelvic inflammatory disease patients assessed as bacterial killing at MIC after 48 hrs by time kill analysis
Procedure, shortened: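 Time-kill in prereduced brucella broth with 5% laked horse blood cells, hemin and vitamin K1. […] Viable counts taken at 6, 12, 24 and 48 h, plates incubated 48 h anaerobically. Kill scored as 90%, 99% or 99.9%; 99.9% defines bactericidal.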

Prevotella intermedia = experiment: Bactericidal activity against beta lactamase-positive Prevotella intermedia isolated from intra-abdominal infection and pelvic inflammatory disease patients assessed as bacterial killing at MIC after 48 hrs by time kill analysis
Procedure, shortened: (§2)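 Anaerobic macrodilution time-kill. Inoculum from brucella blood plates, prepared and diluted in prereduced brucella broth inside the anaerobe chamber. Final 10^6 to 10^7 CFU/ml in prereduced brucella broth with 5% laked horse blood cells, 5 μg/ml hemin and 1 μg/ml vitamin K1. […] Shaken at 35°C for 48 h. Viable counts taken at 6, 12, 24 and 48 h. 99.9% kill taken as bactericidal.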

Bacteroides fragilis = experiment: Bactericidal activity against beta lactamase-positive Bacteroides fragilis isolated from intra-abdominal infection and pelvic inflammatory disease patients assessed as bacterial killing at MIC after 48 hrs by time kill analysis
Procedure, shortened: (§3)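 Macrodilution time-kill in prereduced brucella broth with 5% laked horse blood, hemin 5 μg/ml and vitamin K1 1 μg/ml, at final inoculum 10^6–10^7 CFU/ml. […] Viable counts were taken at 6, 12, 24 and 48 h on plates incubated 48 h anaerobically. 99.9% kill was taken as bactericidal.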

Finegoldia magna = experiment: Bactericidal activity against beta lactamase-positive Finegoldia magna isolated from intra-abdominal infection and pelvic inflammatory disease patients assessed as bacterial killing at MIC after 48 hrs by time kill analysis; procedure, shortened: as §2
Fusobacterium nucleatum = experiment: Bactericidal activity against beta lactamase-positive Fusobacterium nucleatum isolated from intra-abdominal infection and pelvic inflammatory disease patients assessed as bacterial killing at MIC after 48 hrs by time kill analysis; procedure, shortened: as §2
[2] = system: Bacteroides thetaiotaomicron; experiment: Bactericidal activity against beta lactamase-positive Bacteroides thetaiotaomicron isolated from intra-abdominal infection and pelvic inflammatory disease patients assessed as bacterial killing at MIC after 48 hrs by time kill analysis; procedure, shortened: as §3
Clostridioides difficile = experiment: Bactericidal activity against Clostridium difficile isolated from intra-abdominal infection and pelvic inflammatory disease patients assessed as bacterial killing at MIC after 48 hrs by time kill analysis; procedure, shortened: as §3

Row | Compound | MIC50 (Prevotella bivia) [µg/mL] | MIC90 (Prevotella bivia) [µg/mL] | MIC [1] [µg/mL] | Activity (Clostridium perfringens) [%] | Activity (Prevotella intermedia) [%] | MIC (Prevotella bivia) [µg/mL] | Activity (Bacteroides fragilis) [%] | Activity (Finegoldia magna) [%] | Activity (Fusobacterium nucleatum) [%] | Activity [2] [%] | Activity (Clostridioides difficile) [%]
1 | C[C@@H](O)[C@H]1C(=O)N2C(C(=O)O)=C(S[C@@H]3CN[C@H](C(=O)Nc4cccc(C(=O)O)c4)C3)[C@H](C)[C@H]12 | 0.25 (≈ 0.526 µM) | 0.25 (≈ 0.526 µM) | 0.125 (≈ 0.263 µM) |  |  |  |  |  |  |  | 
2 | C[C@@H](O)[C@H]1C(=O)N2C(C(=O)O)=C(S[C@@H]3CN[C@H](CNS(N)(=O)=O)C3)[C@H](C)[C@H]12 [DORIPENEM] | 0.06 (≈ 0.143 µM) | 0.125 (≈ 0.297 µM) | 0.25 (≈ 0.595 µM) | 99 | 99 | 0.06 (≈ 0.143 µM) | 99 | 99 | 99 | 99 | 99
3 | C[C@@H](O)[C@H]1C(=O)N2C(C(=O)O)=C(SCCNC=N)C[C@H]12 [IMIPENEM ANHYDROUS] | 0.03 (≈ 0.1 µM) | 0.06 (≈ 0.2 µM) | 0.5 (≈ 1.67 µM) | 99 | 99 |  | 99 | 99 | 99 | 99 | 99
4 | C[C@@H](O)[C@H]1C(=O)N2C(C(=O)O)=C(S[C@@H]3CN[C@H](C(=O)N(C)C)C3)[C@H](C)[C@H]12 [MEROPENEM] | 0.06 (≈ 0.156 µM) | 0.125 (≈ 0.326 µM) | 0.25 (≈ 0.652 µM) |  |  |  |  |  |  |  | 
